pIC50: −log10 of the molar value.
What was measured:
Format in all cases: functional, cell-based
[1] = tested on: A2780; experiment: Antiproliferative activity against human A2780 cells
[2] = tested on: MDA-MB-435; experiment: Antiproliferative activity against human MDA-MB-435 cells
Method in brief: (§1)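 Cultured human cancer lines (MDA-MB-435 breast, HT-29 colon, H522-T1 non-small cell, U937 histiocytic lymphoma) were exposed to compound, and growth was read by luminescence. The method follows an earlier report, with luminescence measured on a multilabel reader.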

[3] = Antiproliferative activity against human H522T1 cells; conditions: H522-T1; method in brief: as §1
[4] = tested on: HT-29; experiment: Antiproliferative activity against human HT29 cells; method in brief: as §1
[5] = tested on: U-937; experiment: Antiproliferative activity against human U937 cells; method in brief: as §1

Compound | pIC50 [1] | pIC50 [2] | pIC50 [3] | pIC50 [4] | pIC50 [5]
CO[C@H]1CCO[C@@H](O[C@@H]2C=C3CC[C@@H]4[C@H](CC[C@]5(C)[C@@H](C6=CC(=O)OC6)CC[C@]45O)[C@@]3(C)C[C@H]2O)[C@H]1O | 5.60 | – | – | – | –
CO[C@H]1CCO[C@H]2O[C@@H]3C=C4CC[C@@H]5[C@H](CC[C@]6(C)[C@@H](C7=CC(=O)OC7)CC[C@]56O)[C@@]4(C)C[C@H]3O[C@]21O [ELAEODENDROSIDE B] | 7.72 | 6.82 | 7.10 | 7.10 | 7.30
CO[C@H]1CCO[C@H]2O[C@@H]3C=C4CC[C@@H]5[C@H](CC[C@]6(C)[C@@H](C7=CC(=O)OC7)[C@@H](OC(C)=O)C[C@]56O)[C@@]4(C)C[C@H]3O[C@]21O [ELAEODENDROSIDE F] | 6.72 | – | – | – | –
CO[C@@H]1CCO[C@H]2O[C@@H]3C=C4CC[C@@H]5[C@H](CC[C@]6(C)[C@@H](C7=CC(=O)OC7)[C@@H](OC(C)=O)C[C@]56O)[C@@]4(C)C[C@H]3O[C@]21O [ELAEODENDROSIDE G] | 7.00 | – | – | – | –
CO[C@@H]1C[C@@H](C)O[C@H]2O[C@@H]3C=C4CC[C@@H]5[C@H](CC[C@]6(C)[C@@H](C7=CC(=O)OC7)[C@@H](OC(C)=O)C[C@]56O)[C@@]4(C)C[C@H]3O[C@]21O [ELAEODENDROSIDE T] | 7.07 | 6.43 | 6.74 | 6.74 | 6.82
CO[C@H]1CCO[C@@H](O[C@@H]2C=C3CC[C@@H]4[C@H](CC(=O)[C@]5(C)[C@@H](C6=CC(=O)OC6)CC[C@]45O)[C@@]3(C)C[C@H]2O)[C@H]1O [ELAEODENDROSIDE U] | 4.52 | – | – | – | –

— ChEMBL document CHEMBL1143723, “Antiproliferative cardenolides of an Elaeodendron sp. from the Madagascar rain forest(1)” (J Nat Prod, 2007)
